The RNAGym collection of RNA variant scans (doi:10.1126/science.aae0568)
Variants at the floor of the assay were thinned out.

B1: tRNA (parent)
chain: GUUCCGUUGGCGUAAUGGUAACGCGUCUCCCUCCUAAGGAGAAGACUGCGGGUUCGAGUCCCGUACGGAACG

Variants of: B1
Test: yeast fitness relative to wild type (ratio to wild type); higher = fitter; tRNA-Arg(CCU), competitive growth, 37 C, YPD
How it was run: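 Start and end populations of a pooled competition were compared by 100-nucleotide paired-end sequencing of gene amplicons. The Saccharomyces cerevisiae strains carried tRNA-Arg(CCU) gene variants at the native genomic locus, synthesised with a 3% per-site mutation rate at 69 sites, and competed in YPD at 37°C for 24 hours in six parallel replicates. Darwinian fitness relative to wild type was based on the change in genotype frequencies. Genotypes required ≥ 100 starting reads, and estimates < 0.5 were set to 0.5.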

Compared with A42G A43G, A40U G63C U64C is lower in yeast fitness: 0.766 for the first, 0.53 for the second.

Going from A42C U64C to A40G G67C, the yeast fitness rises from 0.882 to 0.956.

Compared with A40G G67A, A40U U54A A70U is lower in yeast fitness: 0.754 for the first, 0.548 for the second.

Compared with A40U C55A G56C, A42C G68C is higher in yeast fitness: at most 0.5 for the first, 0.657 for the second.

First: A42C A43C C49U A70C
Second: A42C G68C A69U
The yeast fitness of the first is higher: 0.585 for the first, at most 0.5 for the second.

Going from A42G A65U to A42G A65C, the yeast fitness rises from 0.689 to 0.755.

Going from A40U A57G to A40U A57C, the yeast fitness falls from 0.881 to 0.744.

Compared with G41A A65U, G41A A65G is higher in yeast fitness: 0.722 for the first, 0.934 for the second.

Going from A40U G52A to A40G C61G U64C, the yeast fitness falls from 0.704 to at most 0.5.

Compared with A42C A65C, A42C A65G is lower in yeast fitness: 0.942 for the first, 0.922 for the second.

First: A42C A65U
Second: G41C A69C
The yeast fitness of the first is lower: 0.784 for the first, 0.858 for the second.

First: G41C A69U
Second: A40U G68C
The yeast fitness of the first is higher: 0.813 for the first, 0.741 for the second.

Compared with A42G A57C C61G, G41A C60A is lower in yeast fitness: 0.708 for the first, 0.667 for the second.

A42C C62G G67C and G41A G63C C66A cannot be ordered by yeast fitness: at most 0.5 for the first, at most 0.5 for the second.

A42C G48C C49A and A40U A43G C60G cannot be ordered by yeast fitness: at most 0.5 for the first, at most 0.5 for the second.

Compared with A40U G48C C55U C61G, A42G A43G C49U is higher in yeast fitness: 0.522 for the first, 0.556 for the second.

A40G U53A C55G and A42C U47A G52A cannot be ordered by yeast fitness: at most 0.5 for the first, at most 0.5 for the second.

G41C G50C C60U and A40U C55U A65C cannot be ordered by yeast fitness: at most 0.5 for the first, at most 0.5 for the second.

First: A40U U47C
Second: A40U C55G
The yeast fitness of the first is higher: 0.869 for the first, 0.664 for the second.

First: A40U C55U
Second: G41A U64C
The yeast fitness of the first is lower: 0.795 for the first, 1.07 for the second.

Going from A40U C49G G56C A69C to G41C U54C, the yeast fitness rises from at most 0.5 to 0.889.

Compared with G41C U54G, A40U G67C is higher in yeast fitness: at most 0.5 for the first, 0.755 for the second.

Compared with G41A A42U U59G, A42C U59C is higher in yeast fitness: at most 0.5 for the first, 0.901 for the second.

First: G41A A43G C60G A65G
Second: G41C
The yeast fitness of the first is lower: 0.571 for the first, 0.967 for the second.

Going from G41U to G41A, the yeast fitness rises from 0.988 to 1.

Compared with A40U U47A G58A, A40U U47A G58C is higher in yeast fitness: at most 0.5 for the first, 0.579 for the second.

Compared with A42C G50C G56A, A42C G67C A70U is higher in yeast fitness: at most 0.5 for the first, 0.505 for the second.

Compared with G41A C66G, A42C G50U is higher in yeast fitness: 0.625 for the first, 0.781 for the second.

Going from A42C G50A to A42C G52A, the yeast fitness falls from 0.745 to 0.676.

Compared with G41C A45U G67C, A42C U47G C49U is lower in yeast fitness: 0.607 for the first, at most 0.5 for the second.

Compared with A40U A42U C49G G51A C66A G68C, A40G C62G is higher in yeast fitness: at most 0.5 for the first, 0.719 for the second.

Compared with A40U A42C A45U U47C A65G, A40U U54C A70U is higher in yeast fitness: at most 0.5 for the first, 0.695 for the second.

G41C A45U C55U and A40U A42C C55U C62U cannot be ordered by yeast fitness: at most 0.5 for the first, at most 0.5 for the second.

First: G41A G50A
Second: G41A G58C
The yeast fitness of the first is lower: 0.807 for the first, 0.929 for the second.

First: G41A C60G A70G
Second: G41A A43U
The yeast fitness of the first is lower: 0.542 for the first, 0.788 for the second.

Going from G41A A43C to A40G G44A A45U C49U, the yeast fitness falls from 0.843 to at most 0.5.

First: G41A C49A C66A
Second: A42C G63A
The yeast fitness of the first is lower: at most 0.5 for the first, 0.818 for the second.

Compared with A42C G63U, A42C A43C A65G is higher in yeast fitness: 0.72 for the first, 1.09 for the second.

Going from G41A U54C to G41C C61A, the yeast fitness falls from 0.814 to 0.593.

First: G41C C61U
Second: G41C U64A
The yeast fitness of the first is higher: 0.857 for the first, 0.67 for the second.

Going from G41C U64C to A40G C46A C61U, the yeast fitness falls from 0.896 to 0.782.

First: A42C C55U C62U
Second: A40G G50C
The yeast fitness of the first is lower: 0.509 for the first, 0.649 for the second.

First: G41C C55G
Second: G41C A42G
The yeast fitness of the first is lower: 0.621 for the first, 0.804 for the second.

First: G41A U53A C61A G68C
Second: A40U A42C
The yeast fitness of the first is lower: 0.584 for the first, 0.752 for the second.

Compared with G41C U59C, G41A U59G is lower in yeast fitness: 0.933 for the first, 0.822 for the second.

Going from G41A U59A to A40G C46A C62U, the yeast fitness falls from 0.826 to 0.734.

Compared with A42G A45U C66U, A40G C46U is higher in yeast fitness: 0.684 for the first, 0.918 for the second.

Compared with A40G C46G, A42G A45G A65U is lower in yeast fitness: 0.998 for the first, 0.635 for the second.

Compared with A42C G58C, G41A G48A is lower in yeast fitness: 0.975 for the first, 0.944 for the second.

First: G41C G58C
Second: G41C G58A
The yeast fitness of the first is lower: 0.762 for the first, 0.948 for the second.

Going from A42G A45C to A42C A43C C60G C61G C62U, the yeast fitness falls from 0.856 to at most 0.5.

First: G41C C46A C62G
Second: A42G A57C U59C C61U
The yeast fitness of the first is higher: 0.551 for the first, at most 0.5 for the second.

Going from A40G C62A A70C to G41C C49G, the yeast fitness rises from 0.595 to 0.702.

First: G41C C49U
Second: A40G U47A
The yeast fitness of the first is higher: 0.894 for the first, 0.848 for the second.

Compared with A40G U47C, A40G U47G is lower in yeast fitness: 0.788 for the first, 0.595 for the second.

Going from G41A G51A to G41A G51C, the yeast fitness falls from 0.664 to at most 0.5.

Compared with A40G G41A, G41C C55A A69C is lower in yeast fitness: 0.825 for the first, 0.529 for the second.

A40U A42C G44A G51A and A42C G52A G56C cannot be ordered by yeast fitness: at most 0.5 for the first, at most 0.5 for the second.

Going from A40U C55U G68A to A42C A57G, the yeast fitness rises from at most 0.5 to 0.749.

First: A40U A42C G67A
Second: G41A U47A A70G
The yeast fitness of the first is lower: 0.534 for the first, 0.571 for the second.

Going from A42C G56C to A40G G44A G63C, the yeast fitness falls from 0.649 to at most 0.5.

First: G41C A70C
Second: G41C A70U
The yeast fitness of the first is lower: 0.858 for the first, 0.88 for the second.

Going from G41C A70G to A40U C46U, the yeast fitness rises from 0.829 to 1.08.

First: A40G G52A U53A C66U
Second: G41C A43G U54A
The yeast fitness of the first is lower: at most 0.5 for the first, 0.564 for the second.

Compared with A40U G44A C61A, A42C G48A C62U is higher in yeast fitness: 0.511 for the first, 1.03 for the second.

A40U A57C G67A A69U and G41A C46U C49A cannot be ordered by yeast fitness: at most 0.5 for the first, at most 0.5 for the second.

Going from A40G C46A G67A to A42C G67U, the yeast fitness rises from 0.563 to 0.811.

Going from A42C G67C to A42C A45C G48A G58A C61U A70G, the yeast fitness falls from 0.829 to at most 0.5.

Going from G41A C60A U64A to A40U A42U A65C, the yeast fitness rises from at most 0.5 to 0.747.

First: G41C A42G G51A G68C
Second: G41A C60G C61G C62U
The yeast fitness of the first is lower: at most 0.5 for the first, 0.682 for the second.

Going from G41C C61U G67A to A42C A69C, the yeast fitness rises from at most 0.5 to 0.939.

Compared with A42C C61G, G41U G52C is lower in yeast fitness: 0.721 for the first, 0.584 for the second.

Going from A40G C49U A65C to A42C C55A U59C, the yeast fitness falls from 0.941 to 0.661.

Going from G41C C55A C66U A69C to G41A A42C G50C A70G, the yeast fitness rises from at most 0.5 to 0.621.

Compared with G41A C49A, G41A C49U is higher in yeast fitness: 0.663 for the first, 0.921 for the second.

Going from G41A C49G to A42C A57G C61U, the yeast fitness falls from 0.655 to at most 0.5.

Going from G41A G52C to G41A G52A, the yeast fitness rises from 0.542 to 0.79.

A40U C55A A57U and A40G C49U G67A cannot be ordered by yeast fitness: at most 0.5 for the first, at most 0.5 for the second.

First: A42C U53A
Second: A42G A43U G44C A65C
The yeast fitness of the first is higher: 0.626 for the first, at most 0.5 for the second.

Going from A42G A43U U54A to A40G A70U, the yeast fitness rises from at most 0.5 to 0.891.

Going from A42C U47C to G41A G51A C60G A65G, the yeast fitness falls from 1.09 to at most 0.5.

A42C A57U C61U and G41A C60G C62A A65G cannot be ordered by yeast fitness: at most 0.5 for the first, at most 0.5 for the second.

A42G A45C G48C C66U and G41C G56A A65G C66U cannot be ordered by yeast fitness: at most 0.5 for the first, at most 0.5 for the second.

G41A C49G A65G gave a yeast fitness of 0.546.
